Results on two molecules are retold here after ChEMBL document CHEMBL1268902, “9-Dihydroerythromycin ethers as motilin agonists--developing structure-activity relationships for potency and safety” (Bioorg Med Chem, 2010).

Values after ≈ are worked out from the molar mass of the structure shown.

In data set [1] the test system is Streptococcus pneumoniae. Put plainly: Antibacterial activity against erythromycin-sensitive Streptococcus pneumoniae ATCC 6301. Format: functional. Put shortly:
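MIC determined by growth inhibition; routine screening used the highly erythromycin-sensitive strain S. pneumoniae ATCC6301.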

Data set [2] has as its target T1, hERG (KCNH2) (Homo sapiens, UniProt Q12809). Put plainly: Inhibition of human ERG at 30 uM.
The target in data set [3] is T1, hERG (KCNH2). Nature of the data set: Inhibition of human ERG at 300 uM.
Data set [4] in a line: Induction of contraction in rabbit smooth muscle. It counts as functional, tissue-based, Oryctolagus cuniculus, Muscle tissue. Put shortly:
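Rabbit smooth muscle contractility assay; EC50 taken as the concentration giving 50% of maximal possible contraction.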

Data set [5] is described as follows: Induction of contraction in rabbit smooth muscle at EC90 concentration after three cycles of administration and washout measured after 4th dose. It counts as functional, Oryctolagus cuniculus, Muscle tissue. In short, it runs like this: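 Rabbit smooth muscle contractility; drug applied at EC90 concentration through three cycles of administration and washout, tachyphylaxis reported as % contractility response then obtained.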

T1 sequence (Q12809 whole entry): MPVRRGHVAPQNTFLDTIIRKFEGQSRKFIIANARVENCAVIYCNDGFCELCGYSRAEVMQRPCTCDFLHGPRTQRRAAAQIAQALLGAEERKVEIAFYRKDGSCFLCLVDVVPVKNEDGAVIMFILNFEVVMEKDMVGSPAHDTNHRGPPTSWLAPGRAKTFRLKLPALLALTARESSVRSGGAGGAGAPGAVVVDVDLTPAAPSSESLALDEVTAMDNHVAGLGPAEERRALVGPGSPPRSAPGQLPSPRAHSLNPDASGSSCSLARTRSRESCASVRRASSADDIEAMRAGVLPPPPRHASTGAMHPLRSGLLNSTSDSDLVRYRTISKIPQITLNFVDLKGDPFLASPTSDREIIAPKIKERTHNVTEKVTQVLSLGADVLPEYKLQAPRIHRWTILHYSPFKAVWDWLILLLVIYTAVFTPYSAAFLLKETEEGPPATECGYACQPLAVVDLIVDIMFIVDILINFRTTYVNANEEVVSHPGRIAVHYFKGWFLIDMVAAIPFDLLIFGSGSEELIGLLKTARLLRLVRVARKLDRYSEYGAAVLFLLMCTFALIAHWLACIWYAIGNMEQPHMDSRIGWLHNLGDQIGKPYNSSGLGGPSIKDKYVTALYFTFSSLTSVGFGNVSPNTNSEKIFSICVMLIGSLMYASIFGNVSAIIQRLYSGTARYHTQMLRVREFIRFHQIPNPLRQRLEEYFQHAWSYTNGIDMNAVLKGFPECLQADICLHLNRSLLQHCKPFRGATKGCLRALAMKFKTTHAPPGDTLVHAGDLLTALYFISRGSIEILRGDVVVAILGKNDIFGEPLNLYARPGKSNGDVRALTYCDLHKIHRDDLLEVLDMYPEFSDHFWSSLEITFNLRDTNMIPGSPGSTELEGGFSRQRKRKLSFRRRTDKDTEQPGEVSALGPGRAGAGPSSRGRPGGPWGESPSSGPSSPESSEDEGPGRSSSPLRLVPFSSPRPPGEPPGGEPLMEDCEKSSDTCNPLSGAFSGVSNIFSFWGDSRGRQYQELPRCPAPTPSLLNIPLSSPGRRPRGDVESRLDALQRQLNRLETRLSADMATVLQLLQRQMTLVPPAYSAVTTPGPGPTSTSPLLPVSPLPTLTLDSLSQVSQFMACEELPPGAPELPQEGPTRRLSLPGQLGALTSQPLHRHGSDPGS

`CC[C@H]1OC(=O)[C@H](C)[C@@H](O[C@H]2C[C@@](C)(OC)[C@@H](O)[C@H](C)O2)[C@H](C)[C@@H](O[C@@H]2O[C@H](C)C[C@H](N(C)C(C)C)[C@H]2O)[C@](C)(O)C[C@@H](C)[C@H](OCc2cc(C)on2)[C@H](C)[C@@H](O)[C@]1(C)O` showed a minimum inhibitory concentration (MIC) in data set [1] of 128 µg/mL (≈ 149 µM). In addition, at 30 µM the inhibition in data set [2] was 45%. Besides, in data set [3], at 300 µM the inhibition was 90%. This molecule also displayed an EC50 in data set [4] of 110 nM. This molecule returned an Activity in data set [5] of 78%.
The like results for `CC[C@H]1OC(=O)[C@H](C)[C@@H](O[C@H]2C[C@@](C)(OC)[C@@H](O)[C@H](C)O2)[C@H](C)[C@@H](O[C@@H]2O[C@H](C)C[C@H](N(C)C(C)C)[C@H]2O)[C@](C)(O)C[C@@H](C)[C@H](OCCNC=O)[C@H](C)[C@@H](O)[C@]1(C)O` were, in that order, above 128 µg/mL, 8%, 47%, 31 nM and 100%.

In general, MIC refers to the smallest concentration in the dilution series that meets the test's criterion for growth inhibition. High values mean a less susceptible organism, low ones a more susceptible organism. In general, inhibition refers to how much of the control response was suppressed. A higher inhibition goes with a response far below the control. As usually defined, the EC50 is the midpoint of the concentration-response curve. Read a low EC50 as a more potent agent.
